IC50, Activity and viability data for one compound are collected here from ChEMBL document CHEMBL4823286, “Synthesis and evaluation of novel 2,4-diaminopyrimidines bearing a sulfoxide moiety as anaplastic lymphoma kinase (ALK) inhibition agents” (Bioorg Med Chem Lett, 2021).

Test [1] has as its system NCI-H2228. In words: Antiproliferative activity against human NCI-H2228 cells assessed as inhibition of cell proliferation measured by CCK8 assay. The format is functional, cell-based. The procedure, abridged:
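Cell proliferation inhibition; IC50 given as mean ± SD of three independent experiments.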
On the technique in general: Formazan colour is commonly taken as a measure of viable cells.

The test system of test [2] is NCI-H2228. In words: Cell cycle arrest in human NCI-H2228 cells assessed as accumulation of cells in G1 phase at 20 nM measured after 12 hrs by PI staining based flow cytometry method (reference value: 67.77%). The class given is functional. The procedure, abridged:
(§1)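 NCI-H2228 cells exposed to 20 nM for 0, 12, 24 or 48 h, stained with PI and analysed by flow cytometry for G0/G1, S and G2/M fractions. Phase percentages quantified by analysis software; three independent experiments, representative run shown.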

Test [3] has as its system NCI-H2228. In words: Cell cycle arrest in human NCI-H2228 cells assessed as accumulation of cells in G1 phase at 20 nM measured after 48 hrs by PI staining based flow cytometry method (reference value: 67.77%). The format is functional. A digest of the protocol:
as §1
For orientation: A flow cytometer gives signals particle by particle.

The subject of test [4] is NCI-H2228. In words: Cell cycle arrest in human NCI-H2228 cells assessed as downregulation of Cyclin D1 protein expression at 20 nM measured after 12 to 48 hrs by western blot assay. The class given is functional, cell-based. Particulars: time 12-48 hrs. The procedure, abridged:
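Western blot of cell-cycle regulatory proteins in NCI-H2228 cells held at 20 nM for 0, 12, 24 or 48 h. Performed three times, representative blot shown.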

The test system of test [5] is NCI-H2228. In words: Induction of apoptosis in human NCI-H2228 cells assessed as viable cells at 5 nM measured after 24 hrs by Annexin V-FITC.PI staining based flow cytometry assay (reference value: 95.6%). The format is functional. Particulars: read-out: Activity. A digest of the protocol:
(§2)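 After 24 h or 48 h exposure (5, 25, 50 nM; DMSO 0.01% control), NCI-H2228 cells were harvested, double-stained with Annexin V-FITC and PI and run on flow cytometry. Stage percentages quantified by software; three experiments, representative shown.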

Test [6] relates to NCI-H2228. In words: Induction of apoptosis in human NCI-H2228 cells assessed as early apoptotic cells at 5 nM measured after 24 hrs by Annexin V-FITC/PI staining based flow cytometry assay (reference value: 2.18%). The format is functional. The procedure, abridged: as §2
For test [7], the system named is NCI-H2228. In words: Induction of apoptosis in human NCI-H2228 cells assessed as necrotic cells at 5 nM measured after 24 hrs by Annexin V-FITC/PI staining based flow cytometry assay (reference value: 0.21%). The format is functional. The procedure, abridged:
as §2

The test system of test [8] is NCI-H2228. In words: Induction of apoptosis in human NCI-H2228 cells assessed as early apoptotic cells at 25 nM measured after 24 hrs by Annexin V-FITC/PI staining based flow cytometry assay (reference value: 2.18%). The class given is functional. A digest of the protocol:
as §2

Test [9] relates to NCI-H2228. In words: Induction of apoptosis in human NCI-H2228 cells assessed as late apoptotic cells at 25 nM measured after 24 hrs by Annexin V-FITC/PI staining based flow cytometry assay (reference value: 2.02%). The format is functional. A digest of the protocol:
as §2

The test system of test [10] is NCI-H2228. In words: Induction of apoptosis in human NCI-H2228 cells assessed as early apoptotic cells at 50 nM measured after 24 hrs by Annexin V-FITC/PI staining based flow cytometry assay (reference value: 2.18%). The format is functional. A digest of the protocol: as §2
In test [11] the test system is NCI-H2228. In words: Induction of apoptosis in human NCI-H2228 cells assessed as necrotic cells at 50 nM measured after 24 hrs by Annexin V-FITC/PI staining based flow cytometry assay (reference value: 0.21%). The format is functional. A digest of the protocol:
as §2

In test [12] the test system is NCI-H2228. In words: Induction of apoptosis in human NCI-H2228 cells assessed as viable cells at 5 nM measured after 48 hrs by Annexin V-FITC/PI staining based flow cytometry assay (reference value: 95.3%). The class given is functional. Particulars: read-out: Activity. A digest of the protocol: as §2
Test [13] relates to NCI-H2228. In words: Induction of apoptosis in human NCI-H2228 cells assessed as viable cells at 25 nM measured after 48 hrs by Annexin V-FITC/PI staining based flow cytometry assay (reference value: 95.3%). The format is functional. Particulars: read-out: Activity. The procedure, abridged:
as §2

For test [14], the system named is NCI-H2228. In words: Induction of apoptosis in human NCI-H2228 cells assessed as viable cells at 50 nM measured after 48 hrs by Annexin V-FITC/PI staining based flow cytometry assay (reference value: 95.3%). The format is functional. Particulars: read-out: Activity. The procedure, abridged: as §2
The subject of test [15] is NCI-H2228. In words: Induction of apoptosis in human NCI-H2228 cells assessed as early apoptotic cells at 50 nM measured after 48 hrs by Annexin V-FITC/PI staining based flow cytometry assay (reference value: 1.58%). The format is functional. A digest of the protocol:
as §2

The source made the active and inactive calls. The rule behind the calls is not given here.

Regarding `CCC(=O)Nc1cc(Nc2ncc(Cl)c(Nc3ccc(F)cc3[S+]([O-])CC)n2)c(OC)cc1N1CCN(C)CC1` (stereo not given), the IC50 in the test on NCI-H2228 [1] is 0.0244 µM. The Activity in the test with NCI-H2228 [2] stood at 71.23%; in the test on NCI-H2228 [3] it was 86.49%; in the test on NCI-H2228 [6], 9.56%; in the test with NCI-H2228 [7], 0.17%; in the test with NCI-H2228 [8] it was 13.9%; with NCI-H2228 [9], 9.63%. In addition, the Activity in the test with NCI-H2228 [10] is reported as 18.3%; in the test on NCI-H2228 [11], 0.47%; with NCI-H2228 [15], 7.9%. In the test on NCI-H2228 [4], the outcome was Active. For the same compound, the figures for the viability at 0.005 µM with NCI-H2228 [5] and in the test with NCI-H2228 [12] were 83.2% and 77%, respectively. Also, the viability at 0.025 µM in the test on NCI-H2228 [13] came out at 42.8%. The viability at 0.05 µM in the test with NCI-H2228 [14] turned out to be 10.1%.

A word on the IC50: it is the concentration that inhibits the measured activity by half.
